Data published in ChEMBL document CHEMBL1130259, “Nonsymmetrically substituted cyclic urea HIV protease inhibitors” (J Med Chem, 1997).

What was measured:
[1] = Maximum concentration (5 mg/kg, intravenously) in plasma of dogs; type: ADME, organism-based, Canis lupus familiaris; set-up: dose 5 mg/kg, route intravenous; conditions: dog, iv
Method in brief: (§1)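 Female Beagle dogs given a 5.0 mg/kg intravenous dose. Formulation was 10.0 mg/mL in PEG400/water/EtOH (60/30/10), dosed at 0.5 mL/kg. Compound levels were measured in plasma by a method validated over 0.10–50.0 μg/mL.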

[2] = Partition coefficient (logP) (HPLC); type: physicochemical; conditions: octanol/water
[3] = Oral bioavailability in dog (dose 10 mg/kg); type: ADME, organism-based, Canis lupus familiaris; conditions: in vivo
Method in brief: (§2)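 Female Beagle dogs received either 10.0 mg/kg orally (three dogs; 10.0 mg/mL, 1.0 mL/kg) or 5.0 mg/kg intravenously (same formulation, 0.5 mL/kg). Vehicle was PEG400/water/EtOH (60/30/10). Plasma concentrations were assayed by a method validated over 0.10–50.0 μg/mL.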

[4] = Half life (5 mg/kg, intravenously) determined by administering intravenously in dogs; type: ADME, organism-based, Canis lupus familiaris; conditions: dog, in vivo, iv; method in brief: as §1
[5] = target: Human immunodeficiency virus type 1 protease (Human immunodeficiency virus 1, UniProt Q72874); experiment: Affinity against HIV protease
[6] = target: Human immunodeficiency virus type 1 protease (Human immunodeficiency virus 1) (UniProt Q72874)
[7] = Maximum concentration (10 mg/kg, orally) in plasma of dogs; type: ADME, organism-based, Canis lupus familiaris; set-up: dose 10 mg/kg, route oral; conditions: dog, po
Method in brief: (§3)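 Three female Beagle dogs were dosed orally at 10.0 mg/kg. The compound was given at 10.0 mg/mL in PEG400/water/EtOH (60/30/10) at 1.0 mL/kg. Plasma drug was quantified by a method validated in dog plasma over 0.10–50.0 μg/mL.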

[8] = Half life (10 mg/kg, orally) […] in dog plasma; type: ADME, organism-based, Canis lupus familiaris; method in brief: as §3
[9] = Clearance (5 mg/kg, intravenously) in dog plasma; conditions: iv
[10] = Apparent volume of distribution of compound (5 mg/kg, intravenously) in dogs; conditions: dog, in vivo, iv, read-out: Vss
[11] = Half life (5 mg/kg, intravenously) determined by administering intravenously in dogs; conditions: dog, in vivo, iv
[12] = Clearance of compound in dog plasma; type: ADME, organism-based, Canis lupus familiaris; method in brief: as §1
[13] = Maximum concentration in dog plasma; type: ADME, organism-based, Canis lupus familiaris; method in brief: as §2
[14] = Apparent volume of distribution of compound in dog plasma; type: ADME, organism-based, Canis lupus familiaris; conditions: read-out: Vss; method in brief: as §1
[15] = Half life determined by administering intravenously in dog plasma; type: ADME, organism-based, Canis lupus familiaris; conditions: iv; method in brief: as §1
[16] = Clearance of compound (5 mg/kg, intravenously), in dog plasma; type: ADME, organism-based, Canis lupus familiaris; conditions: iv; method in brief: as §1
[17] = Maximum concentration (10 mg/kg, perorally) in plasma of dogs; type: ADME, organism-based, Canis lupus familiaris; set-up: dose 10 mg/kg, route oral; conditions: dog, po; method in brief: as §3
[18] = Apparent volume of distribution of compound (5 mg/kg, intravenously) in dogs; type: ADME, organism-based, Canis lupus familiaris; conditions: dog, in vivo, iv, read-out: Vss; method in brief: as §1
[19] = Half life (10 mg/kg, perorally) […] in dogs; type: ADME, organism-based, Canis lupus familiaris; conditions: dog, in vivo; method in brief: as §3
[20] = Half life determined by administering intravenously in dog; type: ADME, organism-based, Canis lupus familiaris; conditions: in vivo, iv; method in brief: as §1
Canis lupus familiaris = species on record: Canis lupus familiaris; experiment: Clearance of compound in dog plasma

Structure (SMILES) | logP [2] | Ki [5] [nM] | IC90 [6] [nM] | other results
Nc1cccc(CN2C(=O)N(Cc3cccc(C(=O)Nc4nc5ccccc5[nH]4)c3)[C@H](Cc3ccccc3)[C@H](O)[C@@H](O)[C@H]2Cc2ccccc2)c1 | 4.95 | 0.023 | 13.2 | Cmax [1]: 5500 ng/mL; bioavailability [3]: 109%; half-life [4]: 90 min
CC(C)(C)NC(=O)[C@@H]1CN(Cc2cccnc2)CCN1C[C@@H](O)C[C@@H](Cc1ccccc1)C(=O)N[C@H]1c2ccccc2C[C@H]1O | – | – | 50 | –
N#CCNC(=O)c1cccc(CN2C(=O)N(Cc3cccc(C(=O)NCC(=O)O)c3)[C@H](Cc3ccccc3)[C@H](O)[C@@H](O)[C@H]2Cc2ccccc2)c1 | 2.44 | 0.024 | 741 | –
COc1cccc(CN2C(=O)N(Cc3cccc(C(=O)Nc4cccc(C)n4)c3)[C@H](Cc3ccccc3)[C@H](O)[C@@H](O)[C@H]2Cc2ccccc2)c1 | 5.54 | 0.053 | 42.7 | –
Nc1cccc(CN2C(=O)N(Cc3cccc(N)c3)[C@H](Cc3ccccc3)[C@H](O)[C@@H](O)[C@H]2Cc2ccccc2)c1 [MOZENAVIR] | 3.17 | 0.31 | – | Cmax [7]: 6000 ng/mL; bioavailability [3]: 79.2%; half-life [8]: 150 min; clearance [9]: 3.33 mL/min/kg; Vd [10]: 1.3 L/kg; half-life [11]: 216 min
O=C(Nc1ccccn1)c1cccc(CN2C(=O)N(Cc3cccc(C(=O)Nc4ccccn4)c3)[C@H](Cc3ccccc3)[C@H](O)[C@@H](O)[C@H]2Cc2ccccc2)c1 | – | – | 2.8 | clearance [12]: 70 mL/min/kg; Cmax [13]: < 200 ng/mL; Vd [14]: 10.3 L/kg; half-life [15]: 66 min
O=C(Nc1ccccn1)c1cccc(CN2C(=O)N(Cc3cccc([N+](=O)[O-])c3)[C@H](Cc3ccccc3)[C@H](O)[C@@H](O)[C@H]2Cc2ccccc2)c1 | 5.05 | 0.096 | 97.5 | –
O=C(Nc1cnccn1)c1cccc(CN2C(=O)N(Cc3cccc(C(=O)Nc4cnccn4)c3)[C@H](Cc3ccccc3)[C@H](O)[C@@H](O)[C@H]2Cc2ccccc2)c1 | – | – | 3.5 | clearance [12]: 46.7 mL/min/kg; Cmax [13]: 400 ng/mL; Vd [14]: 3 L/kg; half-life [15]: 48 min
CC(C)(C)NC(=O)[C@@H]1C[C@@H]2CCCC[C@@H]2CN1C[C@@H](O)[C@H](Cc1ccccc1)NC(=O)[C@H](CC(N)=O)NC(=O)c1ccc2ccccc2n1 | – | – | 10.4 | –
COc1cccc(CN2C(=O)N(Cc3cccc(C(=O)Nc4ccc(C)cn4)c3)[C@H](Cc3ccccc3)[C@H](O)[C@@H](O)[C@H]2Cc2ccccc2)c1 | 5.51 | 0.069 | 41.6 | –
COc1cc(CN2C(=O)N(Cc3cccc(C(=O)Nc4ccc(C)cn4)c3)[C@H](Cc3ccccc3)[C@H](O)[C@@H](O)[C@H]2Cc2ccccc2)cc(OC)c1 | 5.59 | 1.9 | 282 | –
Nc1cccc(CN2C(=O)N(Cc3cccc(C(=O)Nc4ncc[nH]4)c3)[C@H](Cc3ccccc3)[C@H](O)[C@@H](O)[C@H]2Cc2ccccc2)c1 | 3.39 | 0.012 | 26.2 | clearance [16]: 8.33 mL/min/kg; Cmax [17]: 900 ng/mL; bioavailability [3]: 68%; Vd [18]: 4 L/kg; half-life [19]: 618 min; half-life [4]: 336 min
COc1cc(CN2C(=O)N(Cc3cccc(C(=O)Nc4cccc(C)n4)c3)[C@H](Cc3ccccc3)[C@H](O)[C@@H](O)[C@H]2Cc2ccccc2)cc(OC)c1 | 5.69 | 0.7 | 282 | –
COc1cccc(CN2C(=O)N(Cc3cccc(C(=O)Nc4ccccn4)c3)[C@H](Cc3ccccc3)[C@H](O)[C@@H](O)[C@H]2Cc2ccccc2)c1 | 5.06 | 0.047 | 30 | –
COc1cc(CN2C(=O)N(Cc3cccc(C(=O)Nc4cnccn4)c3)[C@H](Cc3ccccc3)[C@H](O)[C@@H](O)[C@H]2Cc2ccccc2)cc(OC)c1 | 4.84 | 2.51 | 743 | –
CC(C)CN(C[C@@H](O)[C@H](Cc1ccccc1)NC(=O)O[C@H]1CCOC1)S(=O)(=O)c1ccc(N)cc1 | – | – | 46 | –
COc1cc(CN2C(=O)N(Cc3cccc(C(=O)Nc4ccccn4)c3)[C@H](Cc3ccccc3)[C@H](O)[C@@H](O)[C@H]2Cc2ccccc2)cc(OC)c1 | 5.2 | 0.86 | 129 | –
Nc1cccc(CN2C(=O)N(Cc3cccc(C(=O)Nc4cnccn4)c3)[C@H](Cc3ccccc3)[C@H](O)[C@@H](O)[C@H]2Cc2ccccc2)c1 | 3.77 | 0.016 | 20.2 | –
COc1cccc(CN2C(=O)N(Cc3cccc(C(=O)Nc4cnccn4)c3)[C@H](Cc3ccccc3)[C@H](O)[C@@H](O)[C@H]2Cc2ccccc2)c1 | 4.75 | 0.038 | 91.2 | –
Cc1ccc(NC(=O)c2cccc(CN3C(=O)N(Cc4cccc(N)c4)[C@H](Cc4ccccc4)[C@H](O)[C@@H](O)[C@H]3Cc3ccccc3)c2)nc1 | 4.47 | 0.075 | 16.5 | –
Cc1ccc(NC(=O)c2cccc(CN3C(=O)N(Cc4cccc(C(=O)Nc5ccc(C)cn5)c4)[C@H](Cc4ccccc4)[C@H](O)[C@@H](O)[C@H]3Cc3ccccc3)c2)nc1 | – | – | 3.1 | Cmax [13]: 100 ng/mL; Vd [14]: 4.5 L/kg; half-life [20]: 60 min; clearance (Canis lupus familiaris): 66.7 mL/min/kg
CC(C)(C)NC(=O)c1cccc(CN2C(=O)N(Cc3cccc(N)c3)[C@H](Cc3ccccc3)[C@H](O)[C@@H](O)[C@H]2Cc2ccccc2)c1 | 5.28 | 0.41 | 114 | –
CC(C)c1nc(CN(C)C(=O)N[C@H](C(=O)N[C@@H](Cc2ccccc2)C[C@H](O)[C@H](Cc2ccccc2)NC(=O)OCc2cncs2)C(C)C)cs1 | – | – | 76 | –
O=C1N(Cc2ccc(CO)cc2)[C@H](Cc2ccccc2)[C@H](O)[C@@H](O)[C@@H](Cc2ccccc2)N1Cc1ccc(CO)cc1 [DMP-323] | 3.56 | – | 115 | –
